Data: ChEMBL document CHEMBL4689842, “EUbOPEN Chemogenomics Library wave 1” (2021)

Tested on: Fibroblast
Experiment: Multiplex assay against human fibroblast
Type: toxicity, cell-based
How it was run: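 Values for tubulin, mitochondrial-mass and membrane-permeability phenotypes are per cents of cells with healthy nuclei. These cells were identified by CellPathfinder machine-learning gating of live cells that had been stained at seeding with Hoechst33342, BioTracker Green Microtubule Cytoskeleton Dye, MitoTracker Red and Annexin V Alexa Fluor 680 and imaged on a CQ1 microscope at 37°C and 5% CO2 after compound addition. The gating first set Hoechst high-intensity objects apart from normal cells, then split normal cells into healthy, pyknosed or fragmented nuclei, and pyknosed cells into mitotic or apoptotic.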

[1] = 12 h, 1 µM, compound concentration 1 uM, replicate 1
[2] = 12 h, 1 µM, compound concentration 1 uM, replicate 2
[3] = 12 h, 10 µM, compound concentration 10 uM, replicate 1
[4] = 12 h, 10 µM, compound concentration 10 uM, replicate 2
[5] = 24 h, 1 µM, compound concentration 1 uM, replicate 1
[6] = 24 h, 1 µM, compound concentration 1 uM, replicate 2
[7] = 24 h, 10 µM, compound concentration 10 uM, replicate 1
[8] = 24 h, 10 µM, compound concentration 10 uM, replicate 2
[9] = 48 h, 1 µM, compound concentration 1 uM, replicate 1
[10] = 48 h, 1 µM, compound concentration 1 uM, replicate 2
[11] = 48 h, 10 µM, compound concentration 10 uM, replicate 1
[12] = 48 h, 10 µM, compound concentration 10 uM, replicate 2

## CN1CCN(Cc2ccc(Nc3ncc(Cl)c(Nc4ccccc4S(=O)(=O)N(C)C)n3)cc2)CC1 [DUBERMATINIB]
[1]
  Population Apoptotic (%): 54%
  Population Fragmented Nuclei (%): 27%
  Population Healthy Nuclei (%): 50%
  Population Hoechst High Intensity Objects (%): 12%
  Population Membrane Permeable-Phenotype (%): 41%
  Population Mitochondria Different-Phenotype (%): 3%
  Population Mitotic Cells (%): 45%
  Population Normal (%): 87%
  Population Pyknosed Nuclei (%): 21%
  Population Tubulin-Different-Phenotype (%): 41%
  Total Cell Count: 126
[2]
  Population Apoptotic (%): 100%
  Population Fragmented Nuclei (%): 13%
  Population Healthy Nuclei (%): 83%
  Population Hoechst High Intensity Objects (%): 10%
  Population Membrane Permeable-Phenotype (%): 4%
  Population Mitochondria Different-Phenotype (%): 16%
  Population Mitotic Cells (%): 0%
  Population Normal (%): 89%
  Population Pyknosed Nuclei (%): 2%
  Population Tubulin-Different-Phenotype (%): 11%
  Total Cell Count: 65
[3]
  Population Apoptotic (%): 72%
  Population Fragmented Nuclei (%): 18%
  Population Healthy Nuclei (%): 57%
  Population Hoechst High Intensity Objects (%): 14%
  Population Membrane Permeable-Phenotype (%): 22%
  Population Mitochondria Different-Phenotype (%): 11%
  Population Mitotic Cells (%): 28%
  Population Normal (%): 85%
  Population Pyknosed Nuclei (%): 23%
  Population Tubulin-Different-Phenotype (%): 56%
  Total Cell Count: 125
[4]
  Population Apoptotic (%): 73%
  Population Fragmented Nuclei (%): 45%
  Population Healthy Nuclei (%): 31%
  Population Hoechst High Intensity Objects (%): 9%
  Population Membrane Permeable-Phenotype (%): 28%
  Population Mitochondria Different-Phenotype (%): 38%
  Population Mitotic Cells (%): 26%
  Population Normal (%): 90%
  Population Pyknosed Nuclei (%): 22%
  Population Tubulin-Different-Phenotype (%): 42%
  Total Cell Count: 91
[5]
  Population Apoptotic (%): 70%
  Population Fragmented Nuclei (%): 28%
  Population Healthy Nuclei (%): 57%
  Population Hoechst High Intensity Objects (%): 11%
  Population Membrane Permeable-Phenotype (%): 31%
  Population Mitochondria Different-Phenotype (%): 5%
  Population Mitotic Cells (%): 29%
  Population Normal (%): 88%
  Population Pyknosed Nuclei (%): 14%
  Population Tubulin-Different-Phenotype (%): 37%
  Total Cell Count: 137
[6]
  Population Apoptotic (%): 0%
  Population Fragmented Nuclei (%): 11%
  Population Healthy Nuclei (%): 83%
  Population Hoechst High Intensity Objects (%): 6%
  Population Membrane Permeable-Phenotype (%): 4%
  Population Mitochondria Different-Phenotype (%): 36%
  Population Mitotic Cells (%): 100%
  Population Normal (%): 93%
  Population Pyknosed Nuclei (%): 4%
  Population Tubulin-Different-Phenotype (%): 14%
  Total Cell Count: 70
[7]
  Population Apoptotic (%): 42%
  Population Fragmented Nuclei (%): 23%
  Population Healthy Nuclei (%): 55%
  Population Hoechst High Intensity Objects (%): 15%
  Population Membrane Permeable-Phenotype (%): 12%
  Population Mitochondria Different-Phenotype (%): 16%
  Population Mitotic Cells (%): 57%
  Population Normal (%): 84%
  Population Pyknosed Nuclei (%): 21%
  Population Tubulin-Different-Phenotype (%): 61%
  Total Cell Count: 116
[8]
  Population Apoptotic (%): 95%
  Population Fragmented Nuclei (%): 30%
  Population Healthy Nuclei (%): 33%
  Population Hoechst High Intensity Objects (%): 14%
  Population Membrane Permeable-Phenotype (%): 55%
  Population Mitochondria Different-Phenotype (%): 55%
  Population Mitotic Cells (%): 4%
  Population Normal (%): 85%
  Population Pyknosed Nuclei (%): 36%
  Population Tubulin-Different-Phenotype (%): 65%
  Total Cell Count: 87
[9]
  Population Apoptotic (%): 62%
  Population Fragmented Nuclei (%): 39%
  Population Healthy Nuclei (%): 46%
  Population Hoechst High Intensity Objects (%): 10%
  Population Membrane Permeable-Phenotype (%): 22%
  Population Mitochondria Different-Phenotype (%): 7%
  Population Mitotic Cells (%): 37%
  Population Normal (%): 89%
  Population Pyknosed Nuclei (%): 13%
  Population Tubulin-Different-Phenotype (%): 40%
  Total Cell Count: 129
[10]
  Population Apoptotic (%): 66%
  Population Fragmented Nuclei (%): 30%
  Population Healthy Nuclei (%): 67%
  Population Hoechst High Intensity Objects (%): 4%
  Population Membrane Permeable-Phenotype (%): 24%
  Population Mitochondria Different-Phenotype (%): 5%
  Population Mitotic Cells (%): 33%
  Population Normal (%): 95%
  Population Pyknosed Nuclei (%): 2%
  Population Tubulin-Different-Phenotype (%): 41%
  Total Cell Count: 115
[11]
  Population Apoptotic (%): 53%
  Population Fragmented Nuclei (%): 39%
  Population Healthy Nuclei (%): 36%
  Population Hoechst High Intensity Objects (%): 13%
  Population Membrane Permeable-Phenotype (%): 31%
  Population Mitochondria Different-Phenotype (%): 21%
  Population Mitotic Cells (%): 46%
  Population Normal (%): 86%
  Population Pyknosed Nuclei (%): 24%
  Population Tubulin-Different-Phenotype (%): 73%
  Total Cell Count: 122
[12]
  Population Apoptotic (%): 50%
  Population Fragmented Nuclei (%): 43%
  Population Healthy Nuclei (%): 44%
  Population Hoechst High Intensity Objects (%): 16%
  Population Membrane Permeable-Phenotype (%): 32%
  Population Mitochondria Different-Phenotype (%): 19%
  Population Mitotic Cells (%): 50%
  Population Normal (%): 83%
  Population Pyknosed Nuclei (%): 11%
  Population Tubulin-Different-Phenotype (%): 48%
  Total Cell Count: 83
